Pf gametocyte – P. falciparum stage V gametocyte viability inhibition. P. falciparum stage V gametocytes, ATP luminescence, 24 h. inhibition, % at 10.9 µM. 0.065% of 150,000 active. AID 743093;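 active = inhibition above the mean plus 3 SD of compounds within the control limits, set per campaign, cut at about 38% in these data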;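 also: 0% = DMSO wells and 100% = medium only without gametocytes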
Biofilm kill mix – mixture kills Candida albicans biofilm cells; C. albicans biofilm persisters + clotrimazole, fluorescence viability; primary screen in compound mixtures of four per well; inhibition, % at 7.6 µM; 0.02% of 120,000 active; AID 1242;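 active = inhibition above 30.3% in the primary screen of four-compound pools, then above 30% when the compound was retested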;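 also: compounds exposed to preformed 24 h biofilms for 48 h; 0% = untreated biofilm control and 100% = clotrimazole plus chlorhexidine kill blank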
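System: C. albicans CAF4-2 wild-type biofilms; Medium: RPMI/MOPS medium, pH 7.0; Reagent: Clotrimazole, 50 µg/mL; Times: biofilm formation 24 h, compound exposure 48 h, 37 °C; Detection: 2-h Alamar Blue fluorescence, 535/590 nm excitation/emission; Evaluation: percent inhibition of biofilm viability.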
* hit, by the source's call; / = not tested or not shown. Sampled rows, rich in hits. Any-hit rate of the full collection: about 0.073%.

SMILES	Pf gametocyte	Biofilm kill mix
COc1ccc(OC)c(NC(=S)N2CCN(Cc3ccccc3)CC2)c1	0.0	16.5
COc1cc(/C(C)=N/NC(=O)CN2CCN(S(=O)(=O)c3ccc(C)cc3)CC2)ccc1O	39.3*	26.5
CCOC(=O)C(C#N)C(c1cccnc1)c1c(C)[nH][nH]c1=O (stereo not given)	39.8*	/
Cc1ccc(C)c(NC(=S)/C(=C(\[O-])c2ccc(OC(F)F)cc2)[n+]2ccccc2)c1	/	16.7
O=C(CN1C(=O)/C(=C\c2ccc(F)cc2)Oc2ccccc21)N1CCN(c2ccccn2)CC1	8.3	14.1
N#CCC(=O)Nc1ccc(C(=O)OCC(=O)Nc2ccccc2Sc2ccccc2)cc1	39.9*	14.1
O=C(NC1CCC(Oc2ccc(C(=O)O)cc2)CC1)NC12CC3CC(CC(C3)C1)C2 (stereo not given)	-2.5	/
CC(=O)Nc1ccc(C(=O)OCC(=O)Nc2ccccc2Sc2ccccc2)cc1	-19.1	10.9
Cc1ccc(/C=C/C(=O)NC2CCS(=O)(=O)C2)cc1 (stereo not given)	-2.0	15.6
COc1cc(C2CC(=O)Nc3cc(C)c(C)cc32)cc(OC)c1OC (stereo not given)	11.8	4.2
S=C(NCc1ccccc1)NCc1ccccn1	17.8	20.3
CCC(C)(C(=O)NC1CCCC1)N(C(=O)Cc1cccs1)c1c(C)n(C)n(-c2ccccc2)c1=O (stereo not given)	4.0	3.1
CN(/N=C/c1ccncc1)c1cnc2ccccc2n1	1.0	13.3
CCOC(=O)C1CCN(Cc2cnc(Oc3ccc(C(C)(C)C)cc3)s2)CC1	-23.5	/
O=C1c2ccccc2C(O)N1Cc1cccs1 (stereo not given)	54.7*	14.1
O=C(CN1C(=O)/C(=C\c2cccc(F)c2)Oc2ccccc21)N1CCN(c2ccccn2)CC1	51.2*	20.6
CN1C[C@@H]2[C@@H]3C(=O)N(C)C(=O)[C@@H]3[C@](Cc3ccccc3)(C1=O)N2C(=O)c1ccc(Cl)cc1	-52.3	/
N/C(Cc1ccc([N+](=O)[O-])cc1)=N\OC(=O)CC1CCCCC1	59.1*	4.9
N/C(Cn1cncn1)=N\NC(=O)C(=O)Nc1cccc(C(F)(F)F)c1	-15.7	18.8
CCOC(=O)Cc1cc(=O)n2[nH]c(C(C)(C)C)cc2n1	-14.0	20.6
COc1ccc(C(=O)Nc2ccccc2C(=O)Nc2ccc(C(=O)O)cc2)cc1	-14.3	/
CC(=O)N(Cc1cc2ccccc2[nH]c1=O)c1ccc(C)cc1	-10.2	/
O=C(Nc1cccc2ccccc12)/C(=C/c1ccc([N+](=O)[O-])cc1)NC(=O)c1ccccc1	0.1	/
CCOC(=O)/C(C#N)=C\c1cccnc1	-29.7	9.6
C#CC(CC)(CC)NC(=O)NC1CCCCC1	6.6	10.0
SMILES	Pf gametocyte	Biofilm kill mix
CC(CNC(=O)c1ccccc1Cl)NC(=O)c1ccccc1Cl (stereo not given)	3.2	/
CC(C)(C)OC(=O)NCC(=O)NNC(=O)C(C(=O)OCc1ccccc1)c1ccccc1 (stereo not given)	0.9	/
Cc1cc2c(cc1C)C(c1cccc([N+](=O)[O-])c1)CC(=O)N2 (stereo not given)	50.9*	10.8
Cc1ccc(CC(=O)O/N=C(\N)Cc2ccc([N+](=O)[O-])cc2)cc1	29.4	12.7
CC(C)(C)NC(=O)C(c1ccncc1)N(C(=O)C1CSC(=O)C1)c1ccccc1 (stereo not given)	/	24.0
CSc1cccc(NC(=O)N2CCCC(CNS(=O)(=O)Cc3ccccc3)C2)c1 (stereo not given)	-9.4	6.6
O=C(N/N=C/c1ccc(O)c(O)c1O)/C(=C/c1ccc([N+](=O)[O-])cc1)NC(=O)c1ccccc1	40.3*	/
O=c1c(Cl)c(N2CCCCC2)cnn1-c1nc2ccccc2[nH]1	-7.8	/
O=C(NC1CCCCCC1)C1c2ccccc2C(=O)N1Cc1cccs1 (stereo not given)	-20.2	9.5
COc1ccc(/C(C)=N/NC(=S)NCCc2ccccc2)cc1	39.2*	10.0
O=c1c2ccccc2cnn1-c1nc2ccccc2[nH]1	47.1*	14.8
C(#Cc1ccccc1)C[N+]1(CC#Cc2cccc3ccccc23)CCOCC1	-20.6	44.8*
COc1ccc(C(=NNc2ccccc2C(=O)O)c2ccc(OC)cc2)cc1	52.7*	14.5
O=C(/C=C/c1ccccc1)NC1CCS(=O)(=O)C1 (stereo not given)	63.0*	20.6
C#CC[N+]1(CC#Cc2ccccc2)CCOCC1	-2.4	/
C/C(=N\NC(=O)CN1CCN(S(=O)(=O)c2ccc(C)cc2)CC1)c1ccc(O)cc1	22.8	15.9
Cc1ccc(/C=C/S(=O)(=O)NCC(=O)OCC(=O)N2CC(=O)Nc3ccccc32)cc1	5.9	16.6
CCS(=O)(=O)N1CCC(C(=O)c2ccc(Cl)cc2)CC1	/	19.9
COc1ccc(OC)c(NC(=S)N2CCC(C(O)(c3ccccc3)c3ccccc3)CC2)c1	57.0*	-8.9
FC(F)(F)c1cc(Oc2ccccc2)ncc1-c1nnc(-c2ccccc2Cl)o1	5.5	16.2
O=C(CCCc1ccccc1)Nc1nccs1	-8.6	/
Cc1ccc(NC(=S)/C(=C(\[O-])c2ccc(F)cc2)[n+]2ccccc2)cc1	38.9*	1.3
N#C/C(N=Nc1ccccc1O)=N\Nc1ccccc1O	-25.8	/
Cc1nn(Cc2ccc([N+](=O)[O-])cc2)c(=O)n1-c1c(F)cccc1F	-31.5	/
Cc1nn(-c2ccccc2)c(N2CCCC2)c1C=O	40.0*	8.1
COc1ccc(CNC(=S)N/N=C(\C)c2ccc(OC)cc2)cc1	4.7	27.5
Cc1nn(-c2ccccc2)c(N2CCCCC2)c1/C=N/O	14.4	/
CC1CCc2c(sc(NC(=O)CN3CCN(C(=O)c4ccco4)CC3)c2C#N)C1 (stereo not given)	3.4	/
